Format in all cases: functional
Assay [1] concerns Aspergillus fumigatus. Put plainly: Antifungal activity against Aspergillus fumigatus 231 after 48 hrs by broth microdilution method. Particulars: Aspergillus fumigatus, 231, 48 h. The procedure, abridged: (§1)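 Broth microdilution in RPMI 1640 with glutamine, fluconazole as reference. For yeasts, MIC is ≥80% growth reduction (IC80) versus control. For filamentous fungi, the value is expressed as IC50. Readings at 24 and 48 h.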
In general terms: Broth dilution looks for growth in wells or tubes with falling amounts of substance.

Assay [2] has as its system Candida albicans. Kind of assay: Antifungal activity against Candida albicans ATCC 44859 after 48 hrs by broth microdilution method. Particulars: ATCC 44859, 48 h. The gist of the method: as §1
The test system of assay [3] is Pichia kudriavzevii. Put plainly: Antifungal activity against Candida krusei E28 after 24 hrs by broth microdilution method. The settings on record: E28, 24 h. The procedure, abridged:
as §1

The subject of assay [4] is Trichophyton mentagrophytes. Put plainly: Antifungal activity against Trichophyton mentagrophytes 445 after 120 hrs by broth microdilution method. Particulars: Trichophyton mentagrophytes, 445, 120 h. The gist of the method:
(§2)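 Filamentous dermatophyte tested by broth microdilution in RPMI 1640 with glutamine, fluconazole as reference. Value expressed as IC50 relative to growth control. Read at 72 and 120 h.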

In assay [5] the test system is Trichosporon asahii. Put plainly: Antifungal activity against Trichosporon asahii 1188 after 24 hrs by broth microdilution method. Particulars: Trichosporon asahii, 1188, 24 h. The gist of the method:
as §1

Assay [6] deals with Trichophyton mentagrophytes. Kind of assay: Antifungal activity against Trichophyton mentagrophytes 445 after 72 hrs by broth microdilution method. Particulars: Trichophyton mentagrophytes, 445, 72 h. The procedure, abridged:
as §2

Assay [7] relates to Candida albicans. Kind of assay: Antifungal activity against Candida albicans ATCC 44859 after 24 hrs by broth microdilution method. The settings on record: ATCC 44859, 24 h. The procedure, abridged: as §1
Assay [8] concerns Lichtheimia corymbifera. Kind of assay: Antifungal activity against Absidia corymbifera 272 after 48 hrs by broth microdilution method. The settings on record: Lichtheimia corymbifera, 272, 48 h. The procedure, abridged:
as §1

The subject of assay [9] is Aspergillus fumigatus. Kind of assay: Antifungal activity against Aspergillus fumigatus 231 after 24 hrs by broth microdilution method. The settings on record: Aspergillus fumigatus, 231, 24 h. The procedure, abridged:
as §1

Assay [10] concerns Lichtheimia corymbifera. Kind of assay: Antifungal activity against Absidia corymbifera 272 after 24 hrs by broth microdilution method. The settings on record: Lichtheimia corymbifera, 272, 24 h. The procedure, abridged: as §1
Assay [11] relates to Pichia kudriavzevii. Kind of assay: Antifungal activity against Candida krusei E28 after 48 hrs by broth microdilution method. The settings on record: E28, 48 h. The procedure, abridged: as §1
Assay [12] deals with Trichosporon asahii. Put plainly: Antifungal activity against Trichosporon asahii 1188 after 48 hrs by broth microdilution method. The settings on record: Trichosporon asahii, 1188, 48 h. The gist of the method:
as §1

In assay [13] the test system is Mycobacterium tuberculosis. Kind of assay: Antimycobacterial activity against Mycobacterium tuberculosis H37Rv My 331/88 after 21 days. Particulars: H37Rv My 331/88, 504 h. The gist of the method:
(§3)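 Micromethod MIC in Šula's semisynthetic medium at 37 °C. Compounds added in DMSO at 1000 down to 0.032 µmol/L. Isoniazid standard in sterile water at 0.5–250 µmol/L. Inocula: H37Rv 10^3, M. avium 10^5, M. kansasii 10^4. Read at 14 and 21 d, plus 7 d for M. kansasii.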

Assay [14] concerns Mycobacterium kansasii. Put plainly: Antimycobacterial activity against Mycobacterium kansasii My 235/80 after 7 days. Particulars: My 235/80, 168 h. The procedure, abridged: as §3
The test system of assay [15] is Mycobacterium kansasii. Put plainly: Antimycobacterial activity against Mycobacterium kansasii 6509/96 after 14 days. Particulars: 6509/96, 336 h. The procedure, abridged:
as §3

Assay [16] concerns Mycobacterium kansasii. Put plainly: Antimycobacterial activity against Mycobacterium kansasii 6509/96 after 7 days. The settings on record: 6509/96, 168 h. The gist of the method: as §3
Assay [17] concerns Mycobacterium avium. Kind of assay: Antimycobacterial activity against isoniazid, rifampicin, ethambutol and ofloxacin-resistant Mycobacterium avium My 330/88 after 21 days. The settings on record: My 330/88, 504 h. The procedure, abridged:
as §3

Assay [18] has as its system Mycobacterium kansasii. Put plainly: Antimycobacterial activity against Mycobacterium kansasii My 235/80 after 14 days. Particulars: My 235/80, 336 h. The procedure, abridged: as §3
The subject of assay [19] is Mycobacterium tuberculosis. Put plainly: Antimycobacterial activity against Mycobacterium tuberculosis H37Rv My 331/88 after 14 days. Particulars: H37Rv My 331/88, 336 h. The gist of the method: as §3
For assay [20], the system named is Mycobacterium avium. Put plainly: Antimycobacterial activity against isoniazid, rifampicin, ethambutol and ofloxacin-resistant Mycobacterium avium My 330/88 after 14 days. Particulars: My 330/88, 336 h. The gist of the method: as §3
Assay [21] relates to Mycobacterium kansasii. Kind of assay: Antimycobacterial activity against Mycobacterium kansasii 6509/96 after 21 days. Particulars: 6509/96, 504 h. The gist of the method: as §3
Assay [22] concerns Mycobacterium kansasii. Put plainly: Antimycobacterial activity against Mycobacterium kansasii My 235/80 after 21 days. Particulars: My 235/80, 504 h. The procedure, abridged: as §3
Assay [23] concerns Staphylococcus epidermidis. Put plainly: Antibacterial activity against Staphylococcus epidermidis H 6966/08 after 24 hrs by broth microdilution method. Particulars: H 6966/08, 24 h. The procedure, abridged:
(§4)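 Broth microdilution in Mueller–Hinton broth, compounds dissolved in DMSO, tested over a dilution series from 500 downward. MIC taken as ≥95% growth reduction (IC95) versus drug-free control. Benzylpenicillin comparator. Readings at 24 and 48 h.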

In assay [24] the test system is Staphylococcus aureus. Put plainly: Antibacterial activity against methicillin-resistant Staphylococcus aureus H 5996/08 after 24 hrs by broth microdilution method. The settings on record: H 5996/08, 24 h. The procedure, abridged: as §4
Assay [25] has as its system Staphylococcus aureus. Kind of assay: Antibacterial activity against Staphylococcus aureus CCM 4516/08 after 24 hrs by broth microdilution method. The settings on record: CCM 4516/08, 24 h. The gist of the method:
as §4

In assay [26] the test system is Staphylococcus aureus. Kind of assay: Antibacterial activity against methicillin-resistant Staphylococcus aureus H 5996/08 after 48 hrs by broth microdilution method. Particulars: H 5996/08, 48 h. The gist of the method: as §4
For assay [27], the system named is Staphylococcus epidermidis. Kind of assay: Antibacterial activity against Staphylococcus epidermidis H 6966/08 after 48 hrs by broth microdilution method. Particulars: H 6966/08, 48 h. The gist of the method:
as §4

For assay [28], the system named is Staphylococcus aureus. Put plainly: Antibacterial activity against Staphylococcus aureus CCM 4516/08 after 48 hrs by broth microdilution method. The settings on record: CCM 4516/08, 48 h. The gist of the method: as §4

≈ marks a conversion by molar mass, not a printed value.

On to `OC(Cn1cncn1)(Cn1cncn1)c1ccc(F)cc1F` [FLUCONAZOLE], for which the MIC50 (as a rule, the lowest concentration that inhibits either 50% of growth or 50% of the strains tested, depending on the study) in [1] was greater than 50 µM; in assay [4] it was 26 µM (≈ 7.96 µg/mL); in assay [6], 17 µM (≈ 5.21 µg/mL); in assay [8], greater than 50 µM; in assay [9] it was greater than 50 µM; in assay [10] it was greater than 50 µM. For the same compound, the MIC80 (as a rule, an inhibitory concentration at the 80% level, which refers to growth in some studies and to a panel of isolates in others) in assay [2] was 2 µM (≈ 0.613 µg/mL); in assay [3], greater than 50 µM; in assay [5], 4 µM (≈ 1.23 µg/mL); in [7], 1 µM (≈ 0.306 µg/mL); in assay [11] it was greater than 50 µM; in assay [12], 9 µM (≈ 2.76 µg/mL).
Consider `Nc1ccc(C(=O)O)c(O)c1` [AMINOSALICYLIC ACID], for which the minimal inhibitory concentration (MIC) – broadly, the smallest concentration in the dilution series that meets the test's criterion for growth inhibition – in [13] was found to be 62.5 µM (≈ 9.57 µg/mL); in assay [14] it was 125 µM (≈ 19.1 µg/mL); in assay [15] it was 125 µM (≈ 19.1 µg/mL); in assay [16] it was 32 µM (≈ 4.9 µg/mL); in assay [17], 125 µM (≈ 19.1 µg/mL); in assay [18], 1000 µM (≈ 153 µg/mL). Further, the MIC is 62.5 µM (≈ 9.57 µg/mL) in [19], 32 µM (≈ 4.9 µg/mL) in assay [20], 500 µM (≈ 76.6 µg/mL) in [21] and greater than 1000 µM in [22].
`NNC(=O)c1ccncc1` [ISONIAZID]: the minimal inhibitory concentration (MIC) in assay [13] is 1 µM (≈ 0.137 µg/mL); in assay [14], greater than 250 µM; in assay [15], 4 µM (≈ 0.549 µg/mL); in assay [16] it was 2 µM (≈ 0.274 µg/mL); in assay [17] it was greater than 250 µM; in assay [18], greater than 250 µM. Further, the MIC was 0.5 µM (≈ 0.0686 µg/mL) in assay [19], 250 µM (≈ 34.3 µg/mL) in [20], 4 µM (≈ 0.549 µg/mL) in [21] and greater than 250 µM in assay [22].
In the case of `CC1(C)S[C@@H]2[C@H](NC(=O)Cc3ccccc3)C(=O)N2[C@H]1C(=O)O` [PENICILLIN G], the MIC95 in [23] came to 250 µM (≈ 83.6 µg/mL); in [24], 62.5 µM (≈ 20.9 µg/mL); in assay [25], 0.98 µM (≈ 0.328 µg/mL); in [26], 125 µM (≈ 41.8 µg/mL); in [27], 250 µM (≈ 83.6 µg/mL); in assay [28], 0.98 µM (≈ 0.328 µg/mL).

The values are drawn from ChEMBL document CHEMBL3102784, “Salicylanilide diethyl phosphates: synthesis, antimicrobial activity and cytotoxicity” (Bioorg Med Chem, 2014).
